Screens (PubChem)
Rows were chosen to be rich in hits. Some 2.5% of all compounds tested hit in one or more screens of this group.
dFosB act = activators of delta FosB homodimer, primary screen, biochemical, fluorescence polarization, TAMRA-CDK5 oligo, single point; purified delta FosB; percent of positive-control signal above neutral wells; 340,000 tested, 0.99% active; Protein FosB (Mus musculus), P13346; activation, % at 25 µM;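 active means mean activation above about 17%, with every replicate also reaching it, limit read from the data, passing the limit was not always enough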
Target sequence (P13346 whole entry, looked up): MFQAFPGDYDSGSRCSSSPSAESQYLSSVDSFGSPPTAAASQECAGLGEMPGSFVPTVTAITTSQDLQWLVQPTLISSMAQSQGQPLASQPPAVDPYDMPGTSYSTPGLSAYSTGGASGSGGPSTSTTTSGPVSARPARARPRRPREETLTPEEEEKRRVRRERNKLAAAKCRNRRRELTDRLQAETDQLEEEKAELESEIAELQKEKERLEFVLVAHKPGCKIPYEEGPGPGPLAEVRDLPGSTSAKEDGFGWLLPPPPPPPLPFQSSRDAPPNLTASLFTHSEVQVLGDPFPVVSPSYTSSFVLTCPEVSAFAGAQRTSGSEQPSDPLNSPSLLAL
IMP-1 inh = IMP-1 metallo-beta-lactamase inhibitors, primary screen, biochemical, epi-absorbance readout, Pseudomonas aeruginosa enzyme. metallo-beta-lactamase IMP-1 (Pseudomonas aeruginosa). inhibition, % at 5.6 µM. AID 1556, 2009. 290,000 tested, 0.45% active. purified IMP-1, nitrocefin hydrolysis, epi-absorbance fluorescence;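 active means inhibition above the mean plus 3 SD of all compounds in the same screening run, cut at about 4.5% in these data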
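System: purified IMP-1; amount: IMP-1 0.2 nM before substrate addition; compound: single dose, 5.6 µM; times: 25 °C, 15 min preincubation, 25 min reaction; signal: Epi-absorbance via hydrolysed-nitrocefin quenching of white-plate fluorescence, 480/530 nm, EDTA stop; benchmarks: DMSO with and without IMP-1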
m5-HT2A agonist = mouse Htr2a agonists via beta-arrestin recruitment, primary screen, cell-based, luminescence. 5-hydroxytryptamine receptor 2A (Mus musculus), P35363. CHO-K1 mHTR2A beta-arrestin complementation; percent of 30 µM serotonin response. activation, % at 7.6 µM. 360,000 tested, 0.66% active;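 active means activation above a run cutoff, the mean activation of all tested compounds plus 3 SD, cut at about 14% in these data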
VIM-2 inhibitor = VIM-2 metallo-beta-lactamase inhibitors, primary screen, biochemical, epi-absorbance readout, Pseudomonas aeruginosa enzyme. purified VIM-2, nitrocefin hydrolysis, epi-absorbance fluorescence. inhibition, % at 5.6 µM. 290,000 tested, 0.89% active;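 active means inhibition above the mean of all tested compounds plus 3 SD, cutoff set per screening run, cut at about 7.5% in these data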;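 further: red hydrolysis product quenches plate fluorescence so inhibitors raise well fluorescence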
Of the large screens only hits and unclear results are named; the others gave an inactive call.

CCN(CC)C(=O)CSc1nnc(-c2cc3ccccc3cc2O)n1CC	VIM-2 inhibitor 10.5
Cc1ccc(CCN2CC(C(=O)NC3CCCCC3)CC2=O)cc1 (stereo not drawn)	none
COC(=O)c1sccc1NC(=O)C1CC2CCC1C2 (stereo not drawn)	IMP-1 inh 48
Cc1ccc(N/C(N)=N/c2nc3c(c(=O)[nH]2)CCCC3)c(C)c1	IMP-1 inh 5.0
CC1C(=O)N(Cc2cn(CCC3OCCCO3)nn2)CCS(=O)(=O)N1Cc1ccc(-c2ccncc2)cc1 (stereo not drawn)	none (no result: dFosB act, IMP-1 inh, VIM-2 inhibitor)
O=C(COc1ccccc1)OCc1cc(-c2ccco2)on1	none (no result: IMP-1 inh, VIM-2 inhibitor)
CCCCCCCCNCCS(=O)(=O)NCc1ccc(OC)cc1	none (no result: IMP-1 inh, VIM-2 inhibitor)
COC(=O)c1ccc(NC(=O)C2CC3CCC2C3)cc1 (stereo not drawn)	none (no result: IMP-1 inh, VIM-2 inhibitor)
O=C(COC(=O)CNC(=O)c1sc2ccccc2c1Cl)Nc1cc(Cl)cc(Cl)c1	dFosB act 167.0
O=C1c2cccc3c(O)ccc(c23)C(=O)N1Cc1ccccc1	VIM-2 inhibitor 11
COc1ccc(C)cc1S(=O)(=O)N1CCN(C)CC1c1ccccc1 (stereo not drawn)	none (no result: IMP-1 inh, VIM-2 inhibitor)
COc1ccc(NC(=O)Cn2cnc3sc(C)c(S(=O)(=O)N4CCOCC4)c3c2=O)cc1Cl	none
Cc1ccc(S(=O)(=O)N2CCCCC2)cc1NC(=O)CSc1ccc2c(c1)OCCO2	IMP-1 inh 7.1
Cc1ccc(C)c(NC(=O)c2ccc(S(=O)(=O)N(C)CC3CCCO3)cc2)c1 (stereo not drawn)	none
COC(=O)C(C)Oc1ccc(Cl)c(CN2OCC(C)(C)C2=O)c1 (stereo not drawn)	none (no result: IMP-1 inh, VIM-2 inhibitor)
CCc1ccc(S(=O)(=O)Nc2cc(SCC(=O)O)c(O)c3ccccc23)cc1	none
CC(=O)Nc1ccc(NC(=O)CSc2nnc(NC(=O)c3ccc(Br)o3)s2)cc1	none
O=C(CSc1nnc(Cn2nnc(-c3ccccc3)n2)n1-c1ccccc1)Nc1ccccc1	IMP-1 inh 4.7
CCC[C@@H]1C[C@@H](C(=O)NC(C(C)Cl)[C@H]2O[C@H](SC)[C@H](O)[C@@H](O)[C@H]2O)N(C)C1 (stereo partly drawn)	m5-HT2A agonist 39.8
CCCC1OC(c2cc3c(cc2Cl)OCO3)OCC1CC (stereo not drawn)	none (no result: IMP-1 inh, VIM-2 inhibitor)
Cc1ccc(S(=O)(=O)/N=C2/C=C(Sc3ncn[nH]3)C(=O)c3ccccc32)cc1	m5-HT2A agonist 19.5
Cc1ccc(C(=O)OCC(=O)NC2CCCCCC2)c(C)c1	none (no result: IMP-1 inh, VIM-2 inhibitor)
CC1(C)CC(=O)c2c(nc(SCC(=O)Nc3nsc(-c4ccccc4)n3)c(C#N)c2-c2ccccc2)C1	none
CCCNC(=O)C1(C)CCCN(C(=O)COc2ccc(C(C)(C)C)cc2)C1 (stereo not drawn)	none (no result: dFosB act, IMP-1 inh, VIM-2 inhibitor)
CCOC(=O)C1C(=O)CC(=O)C(C(=O)OCC)C1c1ccc(O)cc1 (stereo not drawn)	none (no result: dFosB act, IMP-1 inh, VIM-2 inhibitor)
COc1ccc(OC)c(N2CC(O)=C(c3nc4ccccc4s3)C2=N)c1	IMP-1 inh 4.5
COc1ccc(-c2coc3c(C)c4oc(=O)c(CCC(=O)O)c(C)c4cc23)cc1	VIM-2 inhibitor 11.3
COc1cc(/C=C2\SC(N)=NC2=O)ccc1OCC(=O)Nc1ccc(C)cc1	dFosB act 79
CCNC(=O)C1(C)CCN(C(=O)c2cccnc2SC)C1 (stereo not drawn)	none (no result: dFosB act, IMP-1 inh, VIM-2 inhibitor)
O=C1c2cccc3cccc(c23)C(=O)N1c1nccs1	none
O=C(CSc1ccccn1)NC1CCCc2c1cnn2-c1ccccc1F (stereo not drawn)	none (no result: dFosB act, IMP-1 inh, VIM-2 inhibitor)
Cc1ccccc1Cn1c(=O)n(C)c(=O)c2sccc21	none
Cc1sc2ncnc(NCC(c3ccco3)N3CCCC3)c2c1C (stereo not drawn)	VIM-2 inhibitor 10.6
O=C(c1ccco1)N1CCN(C(=S)Nc2ccccc2Cl)CC1	m5-HT2A agonist 15
CC1(C)CC(=O)C2=C(C1)NC(SCC(=O)Nc1ccccc1)=C(C#N)C2c1ccco1 (stereo not drawn)	none
CN(C)c1ccc(C=c2c3ccccc3n3c2c2c([n+]3C)CCCC2)cc1	dFosB act 85.8 (no result: IMP-1 inh, VIM-2 inhibitor)
O=C(c1ccco1)N1CCN(c2ncnc3c2oc2ccccc23)CC1	VIM-2 inhibitor 10.0
CCCn1c2ccccc2c2cnn(CC(=O)N3CCN(C4CCCCC4)CC3)c(=O)c21	VIM-2 inhibitor 7.8
CN(C)CCN(C(=O)c1ccc(S(=O)(=O)N(C)C)cc1)c1nc2cc3c(cc2s1)OCCO3	none
Cc1ccc(-c2cc(C(=O)NCCN3CCOCC3)no2)cc1	IMP-1 inh 10.3
COc1ccc(NC(=O)COC(=O)CO/N=C(\C)c2ccc3c(c2)OCO3)cc1S(N)(=O)=O	none (no result: IMP-1 inh, VIM-2 inhibitor)
CCN1CCN(Cc2ccc(NC(=O)c3cc(NC(=O)C4=NN(c5ccccc5)C(=O)C4)cc(OC)c3)cc2C(F)(F)F)CC1	dFosB act 60 (no result: IMP-1 inh, VIM-2 inhibitor)
Cc1ccc2sc(C)[n+](CCCS(=O)(=O)[O-])c2c1	none
CCOC(=O)c1ccc(Nc2nc(N)c3cc(OC)c(OC)cc3n2)cc1	dFosB act 37.3
CCOc1ccc(-c2c(C(=O)N/N=C/c3ccc(O)cc3)nnn2-c2nonc2N)cc1	none
Cc1cc(C)cc(NC(=O)CCn2c(=S)[nH]c3ccccc3c2=O)c1	dFosB act 30.2
COCCNC(=O)C1(C)CCCN(C(=O)c2ccccc2OC)C1 (stereo not drawn)	none (no result: dFosB act, IMP-1 inh, VIM-2 inhibitor)
COc1ccc(Cn2c(SCc3ccc(C)cc3)nc3cc(OC)c(OC)cc3c2=N)cc1Cl	dFosB act 59
O=C1c2[nH]nc(-c3ccccc3O)c2C(c2cccc(Cl)c2)N1Cc1ccco1 (stereo not drawn)	m5-HT2A agonist 15
C/C(=N\NC(=O)C(N)=O)c1cccc([N+](=O)[O-])c1	IMP-1 inh 15
O=C(NCc1csc2ccc(Cl)cc12)Nc1ccccc1	none
CC(=O)Nc1cccc(-c2ccnc3c2CC(C(=O)Nc2cccc(N(C)C)c2)O3)c1 (stereo not drawn)	none (no result: dFosB act, IMP-1 inh, VIM-2 inhibitor)
COc1ccc(OC)c(/C=C2\N=C(c3ccccc3)OC2=O)c1	VIM-2 inhibitor 10.2
Fc1ccc(-c2ccc(CNCc3ccccn3)o2)cc1	VIM-2 inhibitor 11.0
Cc1ccc(S(=O)(=O)N2C(=O)C(C)SC2=Nc2ccccc2)cc1 (stereo not drawn)	none
O=C(COc1ccc2c3c(c(=O)oc2c1)CCC3)N1CCCC1	VIM-2 inhibitor 9.8
CC1(C(=O)NC2CCCCCC2)CCN1C(=O)C1(c2ccccc2)CC1 (stereo not drawn)	none (no result: dFosB act, IMP-1 inh, VIM-2 inhibitor)
Cc1cccc(OCC(=O)NCC(=O)N/N=C/c2ccc(O)cc2O)c1	dFosB act 17
CCOC(=O)c1ccc(NC(=O)Cn2nnc(-c3ccc(F)cc3)n2)cc1	none
CC1Cc2cc(S(=O)(=O)N3CCC(C(=O)N(C)Cc4ccccc4)CC3)ccc2N1C(=O)C1CC1 (stereo not drawn)	none
CCOc1ccccc1-n1c(SCC(=O)N(CC)CC)nnc1-c1ccccn1	IMP-1 inh 5.7
CCn1cc(C(=O)NCCC(=O)NC(C)C)c(=O)c2cc3c(cc21)OCO3	none
CCc1ccc(O)c(N=Cc2cccc(C)c2O)c1	none
COc1cccc2c3c(c(C)nc12)CCN3c1ccccc1	VIM-2 inhibitor 11
CCC(=O)Nc1nc2ccc(NC(C)=O)cc2s1	IMP-1 inh 6.2
